KCNQ1 act – human KCNQ1 channel potentiation or activation; P51787; 0.35% of 310,000 active; AID 2648; CHO-K1 KCNQ1, thallium flux FluxOR fluorescence; hits give high values; B-score at 10 µM;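 active = fluorescence ratio B-score, a plate-corrected score, at least three library SD, with initial intensity B-score within 5 SD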
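Assay system: CHO-K1 cells stably expressing KCNQ1. Medium: assay buffer for compound exposure, DMSO matched across wells. Timing: 37 °C overnight plating, 90-min dark dye load, 20-min compound pretreatment. Signal: kinetic FluxOR fluorescence, 10 s baseline plus 110 s post-stimulus.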
KCNK9 inh – inhibitors of human KCNK9 two-pore domain potassium channel. B-score at 10 µM. Q9NPC2. 1.2% of 310,000 active. AID 488922. HEK293 KCNK9, FluxOR thallium flux fluorescence; hits give low values;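 active = ratio B-score over 3 SD below the library mean, with starting fluorescence within 5 SD of its mean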;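 note: negative B-score means less thallium flux so channel inhibition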
Kir21 block – Kir2.1 (mouse) channel inhibition; P35561; HEK293-Kir2.1, FluxOR thallium flux fluorescence; hits give low values; B-score at 10 µM; 0.85% of 310,000 active; AID 1672;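 active = fluorescence ratio B-score at or below minus 3 SD of library scores, with starting-brightness B-score within 2 SD, cut at about -4.2 in these data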;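 note: channel flux triggered by added potassium and thallium sulfate stimulus; B-score of peak minus minimum fluorescence over baseline after thallium stimulus; more negative B-score means stronger Kir2.1 block with less thallium influx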
hERG protect – shields human hERG channel from block by proarrhythmic agents | Q12809 | activation (rescue from dofetilide block), less the hit threshold, % at 10 µM | CHO-hERG, FluxOR thallium flux, dofetilide IC70 present | 0.51% of 310,000 active | AID 1511;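 active = activation above the mean of controls blocked by dofetilide plus 5 SD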;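 note: thallium influx through hERG after potassium depolarization seen as dye fluorescence rise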
Target sequence (Q12809 whole entry, looked up): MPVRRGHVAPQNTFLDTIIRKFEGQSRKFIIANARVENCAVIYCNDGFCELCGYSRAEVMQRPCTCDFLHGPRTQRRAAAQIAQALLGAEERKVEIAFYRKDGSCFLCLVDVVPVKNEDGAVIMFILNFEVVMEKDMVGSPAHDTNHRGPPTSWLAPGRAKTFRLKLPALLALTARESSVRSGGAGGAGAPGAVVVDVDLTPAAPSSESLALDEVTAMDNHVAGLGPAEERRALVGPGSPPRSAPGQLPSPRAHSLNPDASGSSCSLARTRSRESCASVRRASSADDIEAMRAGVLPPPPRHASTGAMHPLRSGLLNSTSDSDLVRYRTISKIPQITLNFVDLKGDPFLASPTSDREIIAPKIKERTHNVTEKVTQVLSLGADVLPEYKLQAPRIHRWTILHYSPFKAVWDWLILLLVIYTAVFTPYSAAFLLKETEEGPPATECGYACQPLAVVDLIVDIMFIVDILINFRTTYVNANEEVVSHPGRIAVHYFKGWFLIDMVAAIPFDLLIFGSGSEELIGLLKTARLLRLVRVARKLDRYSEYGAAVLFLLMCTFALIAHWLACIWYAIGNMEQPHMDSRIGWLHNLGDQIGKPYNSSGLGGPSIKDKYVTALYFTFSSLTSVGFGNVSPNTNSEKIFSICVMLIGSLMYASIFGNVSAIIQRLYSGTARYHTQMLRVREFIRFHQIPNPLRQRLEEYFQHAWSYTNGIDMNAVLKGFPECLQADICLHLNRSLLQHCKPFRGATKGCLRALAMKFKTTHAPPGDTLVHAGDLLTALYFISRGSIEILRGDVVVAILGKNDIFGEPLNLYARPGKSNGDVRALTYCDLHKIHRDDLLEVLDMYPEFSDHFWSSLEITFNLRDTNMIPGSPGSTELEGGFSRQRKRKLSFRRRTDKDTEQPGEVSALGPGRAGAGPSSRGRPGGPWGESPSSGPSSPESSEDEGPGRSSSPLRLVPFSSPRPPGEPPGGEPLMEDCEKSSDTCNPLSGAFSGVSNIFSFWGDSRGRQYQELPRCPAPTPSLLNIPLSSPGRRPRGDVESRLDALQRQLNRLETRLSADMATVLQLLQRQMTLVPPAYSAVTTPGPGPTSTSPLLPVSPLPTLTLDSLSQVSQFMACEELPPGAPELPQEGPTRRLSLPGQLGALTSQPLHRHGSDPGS
KCNK3 inh – human KCNK3 channel inhibition, primary screen; 0.84% of 340,000 active; O14649; CHO-KCNK3 thallium flux, FluxOR fluorescence; hits give low values; B-score at 10 µM;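 active = B-score under library mean minus 4 SD, starting fluorescence ratio at most library mean plus 5 SD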;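 note: more negative B-score means stronger inhibition of thallium flux through KCNK3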
KCNQ1 inh – blocks the human KCNQ1 potassium channel. P51787. B-score at 10 µM. CHO-K1 KCNQ1, FluxOR thallium flux fluorescence; hits give high values. AID 2642. 1.3% of 310,000 active;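 active = compounds whose thallium flux B-score, printed positive for inhibition, exceeds three library SD while starting fluorescence stays within three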;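 note: channel opened by potassium depolarization with thallium stimulus after 20 min compound exposure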
KCNK9 block conf – human KCNK9 inhibitor confirmation. inhibition, % at 10 µM. shares compounds with KCNK9 inh. HEK293 KCNK9 cells, FluxOR thallium flux fluorescence. AID 492992. 43% of 4,900 active;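 active = thallium signal inhibited by more than 5 SD of the compound-free buffer control wells, on both duplicate plates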
Kir2-1 spec – tests whether KCNK9 modulators also affect mouse Kir2.1; 4% of 4,900 active; Kir2.1 cells, FluxOR thallium flux fluorescence; shares compounds with KCNK9 inh; inhibition, % at 10 µM;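 active = thallium signal drop more than 5 SD beyond the mean of the no-compound control wells, seen in both duplicate plates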;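 note: signal is fluorescence rise after thallium addition divided by baseline fluorescence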
HEK293 Tl ctr – non-induced cell nonspecific activity of KCNK9 modulators; 40% of 4,900 active; non-induced KCNK9-HEK293, FluxOR thallium flux; shares compounds with KCNK9 inh; inhibition, % at 10 µM;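 active = thallium signal drop beyond 5 SD of the untreated control mean, on both duplicate plates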
Numbers stand for hits; . = inactive; / = not tested or not shown. In the library only some 3.8% were active in any assay of this set; here they are far more common.

SMILES	KCNQ1 act	KCNK9 inh	Kir21 block	hERG protect	KCNK3 inh	KCNQ1 inh	KCNK9 block conf	Kir2-1 spec	HEK293 Tl ctr
Cc1ccc(CSCCNC(=O)CSCc2ccc([N+](=O)[O-])cc2)cc1	.	.	.	.	.	.	.	.	.
Cc1cc(C(=O)COC(=O)c2ccc(Br)o2)c(C)n1Cc1ccco1	.	.	.	.	/	.	.	.	.
N#Cc1c(Nc2ccccc2)sc(C(=O)c2ccc(F)cc2)c1N	.	.	.	.	.	.	/	/	/
CCOc1ccc(NC(=O)C23CC4CC(C2)CC(c2ccccc2)(C4)C3)cc1	.	.	.	.	.	.	.	.	.
CCCCCC(=O)O[C@]1(C(C)=O)CC[C@H]2[C@@H]3CCC4=CC(=O)CC[C@]4(C)[C@H]3CC[C@@]21C	.	-13	.	.	-10	12	66%	.	45%
CC(=O)c1ccc(NC(=O)C2C3C=CC(O3)C2C(=O)O)cc1 (configuration not stated)	.	.	.	.	.	.	/	/	/
Oc1c(C(Nc2nccs2)c2ccc(C(F)(F)F)cc2)ccc2cccnc12 (configuration not stated)	.	.	.	.	.	.	.	.	.
Cc1c(C(=O)NCC2CCCO2)oc2ccc(S(=O)(=O)N3CCCC3)cc12 (configuration not stated)	.	.	.	.	.	.	/	/	/
OCCNCCOc1ccccc1F	.	.	.	.	.	.	/	/	/
COc1ccc(N2CCN(C(=O)CSc3ncnc4scc(-c5ccc(C)cc5)c34)CC2)cc1	.	.	.	.	.	.	.	.	.
O=C(Nc1ccc(F)cc1)c1sccc1SCc1cccc(C(F)(F)F)c1	.	-13	.	.	.	.	62%	46%	48%
Cc1ccc(C(=O)O)cc1NC(=S)NC(=O)c1ccc(-c2ccccc2)cc1	.	.	.	.	.	.	.	.	.
CCOP(=O)(OCC)c1nc(-c2cccc3ccccc23)oc1NCCc1ccc(OC)cc1	.	.	.	.	.	.	.	.	28%
CCc1ccc(Nc2n[n+](-c3ccccc3)c(-c3c(Cl)cccc3Cl)s2)cc1	.	.	.	.	.	.	/	/	/
Cc1ccc(NC(=O)CSc2nc3ccccc3nc2N2CCCC2)cc1	.	.	.	.	.	.	.	.	.
Cc1ccc([N+](=O)[O-])c(OCCN2CCNCC2)c1	.	.	.	.	.	.	.	.	.
CC[n+]1c(/C=C(\C)SC)sc2ccccc21	.	.	.	.	.	.	/	/	/
O=C(CSc1nncs1)NNC(=O)c1ccccc1Br	/	/	/	/	.	/	/	/	/
Cc1ccc(NC(=O)c2ccco2)c(NC(=O)c2ccccc2C)c1	.	.	.	.	.	.	/	/	/
CCOC(=O)C1(C)NC(c2cccs2)C2C(=O)N(c3ccc(C)cc3)C(=O)C21 (configuration not stated)	.	.	.	.	.	.	/	/	/
O=C(Nc1cccc(Cl)c1)N(CCN1CCOCC1)Cc1cccc(Cl)c1	.	-12	.	.	-11	6	54%	.	34%
CCc1nnc(NC(=O)c2cc(S(=O)(=O)N3CCN(c4ccccc4)CC3)ccc2Cl)s1	.	.	.	.	.	.	/	/	/
Cc1nn(C)cc1/C=N/NC(=S)Nc1ccc(Cl)cc1Cl	.	.	.	.	.	.	/	/	/
CC(C)(C)c1ccc(C(=O)NCC2CCCN2S(=O)(=O)c2ccccc2)cc1 (configuration not stated)	.	.	.	.	.	.	.	.	.
CC(C)c1ccc(OC(=O)c2cccc(S(=O)(=O)N3CCN(C)CC3)c2)cc1	.	.	.	.	.	.	.	.	.
SMILES	KCNQ1 act	KCNK9 inh	Kir21 block	hERG protect	KCNK3 inh	KCNQ1 inh	KCNK9 block conf	Kir2-1 spec	HEK293 Tl ctr
O=C(NCc1ccco1)C1CCN(c2ccc(S(=O)(=O)N3CCOCC3)cc2[N+](=O)[O-])CC1	.	-9.3	.	.	.	.	.	.	.
CC(=O)c1cccc(NC(=O)CN2CCc3cc4c(cc3C2)OCCCO4)c1	.	.	.	.	.	.	/	/	/
CCCOc1ccc(-c2c(=O)n(OCc3ccc([N+](=O)[O-])cc3)c3ccccc3[n+]2[O-])cc1	.	-11	.	.	.	.	50.5%	.	33.5%
CCCC(C)C(=O)Nc1nc(C)c(-c2csc(Nc3cc(OC)ccc3OC)n2)s1 (configuration not stated)	.	-18	.	.	.	.	46%	.	.
Cc1ccc(C)c(N2CCN(CCCNC(=O)CCC(=O)N3CCOc4ccc(Cl)cc43)CC2)c1	.	.	.	.	/	.	/	/	/
CCN(C(=S)Nc1ccc(Oc2ccccc2)cc1)c1ccccc1	.	.	.	.	.	.	.	.	.
O=C(O)Cc1coc2ccc3ccccc3c12	.	.	.	.	.	.	/	/	/
CCOC(=O)c1ccccc1NC(=O)C1CC(=O)N(c2ccccc2)C1 (configuration not stated)	.	.	.	.	.	.	/	/	/
CCc1ccc(NC(=O)CSc2nc3ccccc3nc2N2CCCC2)cc1	.	.	.	.	.	6	.	.	.
O=C(CCn1c(=O)sc2ccccc21)Nc1nccs1	.	.	.	.	.	.	/	/	/
O=C(Cc1ccc(Cl)cc1)Nc1ccc(N2CCN(C(=O)c3ccco3)CC2)c(Cl)c1	.	-9.8	.	.	.	.	30%	35%	.
O=C(Nc1ccc2c(c1)OCCO2)C1c2ccccc2C(=O)N2CCc3ccccc3C12 (configuration not stated)	.	.	.	.	.	.	/	/	/
COc1cc(/C=N\NC(=O)c2ccc(-c3ccccc3)cc2)ccc1OCC(N)=O	.	.	.	.	.	.	/	/	/
Cc1nc(-c2cccc(C(F)(F)F)c2)sc1C(=O)O	.	.	.	.	.	.	/	/	/
CC(C)(C)N(Cc1ccccc1)C(=O)c1ccc(Cl)cc1[N+](=O)[O-]	.	.	.	.	.	.	.	.	.
COC(=O)c1sc(-c2ccccc2)cc1NC(=O)C1CC1	.	.	.	.	.	.	/	/	/
Cc1cccc(NS(=O)(=O)c2cc(C(=O)N3CCc4ccccc4C3)ccc2Cl)c1C	.	-15	.	.	.	.	68%	.	.
COc1ccccc1CCC(=O)OCC(=O)NC1CCCC1	.	.	.	.	.	.	/	/	/
C=CCc1cc(C)ccc1OCCOCCC(C(=O)OCC)C(=O)OCC	.	.	-8.6	.	.	.	.	.	.
COc1ccccc1CNS(=O)(=O)c1ccc2c(c1)oc(=O)n2C	.	.	.	.	.	.	/	/	/
O=C(COc1ccc2ccccc2c1)Nc1cccc(C(=O)Nc2ccccc2C(=O)O)c1	.	.	.	.	.	.	/	/	/
